# KCNQ1 block – inhibitors of human KCNQ1 potassium channel; B-score at 10 µM; CHO-K1 KCNQ1, FluxOR thallium flux fluorescence; active compounds read high; 310,000 compounds, 1.3% hits; P51787;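 active = compounds whose thallium flux B-score, printed positive for inhibition, exceeds three library SD while starting fluorescence stays within three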;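 note: channel opened by potassium depolarization with thallium stimulus after 20 min compound exposure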
# KCNK3 inh – human KCNK3 channel inhibition, primary screen; CHO-KCNK3 thallium flux, FluxOR fluorescence; active compounds read low; B-score at 10 µM; 340,000 compounds, 0.84% hits; AID 602410;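 active = B-score under library mean minus 4 SD, starting fluorescence ratio at most library mean plus 5 SD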;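 note: more negative B-score means stronger inhibition of thallium flux through KCNK3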
# KCNQ1 act – potentiates or activates the human KCNQ1 potassium channel; P51787; CHO-K1 KCNQ1, thallium flux FluxOR fluorescence; active compounds read high; B-score at 10 µM; 310,000 compounds, 0.35% hits;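 active = fluorescence ratio B-score, a plate-corrected score, at least three library SD, with initial intensity B-score within 5 SD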
#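 Test system: CHO-K1 cells stably expressing KCNQ1 / Medium: assay buffer / Also added: depolarizing K+/Tl+ stimulus, K2SO4 and Tl2SO4 each 12.5 mM in 5x stock / Incubation: 90 min dye loading and 20 min compound exposure, both at room temperature / Signal: thallium influx via FluxOR fluorescence, kinetic imaging / Evaluation: B score of baseline-normalized fluorescence ratio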
# hERG rescue – hERG (human) protection from proarrhythmic block | activation (rescue from dofetilide block), less the hit threshold, % at 10 µM | AID 1511 | 310,000 compounds, 0.51% hits | Q12809 | CHO-hERG, FluxOR thallium flux, dofetilide IC70 present;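 active = activation above the mean of controls blocked by dofetilide plus 5 SD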;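 note: thallium influx through hERG after potassium depolarization seen as dye fluorescence rise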
# KCNK9 block – blocks the human KCNK9 two-pore domain potassium channel; B-score at 10 µM; HEK293 KCNK9, FluxOR thallium flux fluorescence; active compounds read low; Q9NPC2; 310,000 compounds, 1.2% hits;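 active = ratio B-score over 3 SD below the library mean, with starting fluorescence within 5 SD of its mean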;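 note: negative B-score means less thallium flux so channel inhibition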
# Active calls of the source: *; i = inactive; · = not tested or not shown. Most compounds without a hit are left out; they make up all but 3.1% or so of the library.
SMILES,KCNQ1 block,KCNK3 inh,KCNQ1 act,hERG rescue,KCNK9 block
CCOc1ccc(OCc2ccc(C(=O)NC(C)(C)C)o2)cc1,i,i,i,-1,i
COc1ccc(C)cc1NC(=O)CSc1nc2ccccc2nc1N1CCCC1,i,i,i,-12,i
COc1ccc(C(c2c[nH]c3ccccc23)c2c[nH]c3ccccc23)cc1O,7*,i,i,-5,i
O=C(NC1CCCCC1)N1CCC(n2cnc3ccccc32)CC1,i,i,i,6.2*,i
CCOc1ccc(C(=O)CCC(=O)NCC(=O)Nc2c(C)cccc2C)cc1,·,i,·,·,·
CCN1C(=O)[C@H]2[C@@H](c3ccc(-c4ccc(F)cc4)c(OC)c3)N[C@@](CC(C)C)(C(=O)OC)[C@H]2C1=O,i,·,i,-14,-12*
Cc1nc2ccccc2c(=O)n1-c1ccc(NS(=O)(=O)c2ccc(F)cc2)cc1,i,i,i,-10,i
Cn1c(=O)c([N+](=O)[O-])c(Cl)c2ccccc21,9*,i,i,-30,i
CC(=O)N1CCN(c2ccc(Oc3ccc([N+](=O)[O-])c(C(F)(F)F)c3)cc2)CC1,11*,i,i,-12,i
CC1(c2ccccc2)NC(=O)N(CC(=O)N(c2ccccc2)C2CCS(=O)(=O)C2)C1=O (stereo not drawn),·,i,·,·,·
COC(=O)c1nc2cc3c(cc2c(C)c1C(=O)OC)OCO3,i,i,i,-14,i
CC(C)(C)C1=CC(=O)C(=O)C(C(C)(C)C)=C1,6*,i,i,-27,-7.4*
CC1CC2=C(NC(=S)NC2c2ccccc2F)/C(=C/c2ccccc2F)C1 (stereo not drawn),6*,i,i,-11,i
CCn1ncc(Cl)c1C(=O)NC(=S)Nc1ccccc1Br,i,i,26*,35*,i
CC(=O)N1CCN(c2ccccc2NC(=O)COc2cc(C)ccc2C(C)C)CC1,6*,i,i,-24,i
O=C(c1ccccc1)N(C(=O)c1ccccc1)N1CCCC1,·,i,·,·,·
N#Cc1ccc(NC(=O)Nc2ccc(Oc3ccc(NC(=O)Nc4ccc(C#N)cc4)cc3)cc2)cc1,9*,i,i,-15,i
CC(C)(C)c1ccc(C(=O)NC(=S)Nc2nc3c(s2)CCCC3)cc1,i,i,33*,28*,i
O=[N+]([O-])c1ccc(C2=NN(c3ccccc3)C(c3ccco3)C2)cc1 (stereo not drawn),8*,i,i,-31,i
CC(=O)Nc1ccc(S(=O)(=O)N(C)Cc2cnn(C)c2)cc1,i,i,i,-3,i
CCN(Cc1ccccc1)C(c1ccc(C)cc1)c1nnnn1C(C)(C)C (stereo not drawn),i,i,i,-6,-7.8*
Cc1cccc(C2C3=C(Nc4[nH]n(-c5ccccc5)c(=O)c42)c2ccccc2C3=O)c1 (stereo not drawn),i,i,i,-23,-7.5*
CCOc1ccc(-c2c[n+]3c(n2-c2ccccc2)CCCCC3)cc1,7*,i,i,-20,i
Fc1ccc(C2CC(c3ccco3)=NN2c2ccccc2)cc1 (stereo not drawn),7*,i,i,-17,-7.9*
CCOC(=O)C1=C(C)N=C2SCCC(=O)N2C1c1ccc(C(=O)OC)cc1 (stereo not drawn),i,i,i,-8,i
SMILES,KCNQ1 block,KCNK3 inh,KCNQ1 act,hERG rescue,KCNK9 block
O=C(NN1C(=O)C2C3c4ccccc4C(c4ccccc43)[C@@H]2C1=O)c1ccccc1 (stereo partly drawn),i,i,i,1,i
COC(=O)c1ccc(CSc2ncnc3sc(C)c(C)c23)o1,i,i,8*,8.8*,i
Oc1c(Br)cc(Br)cc1C=NCc1ccccc1,i,i,22*,-19,i
COc1cccc(-c2nn(-c3ccccc3)cc2CN(C)C(C)c2ccon2)c1 (stereo not drawn),6*,i,i,-5,i
O=C(CSc1nc2ccccc2nc1N1CCCC1)Nc1ccc(Cl)cc1,i,i,i,-12,i
CCOC(=O)c1cc(-c2ccc(Cl)cc2)nc2onc(C)c12,i,·,i,-9,-8*
Cc1ccc(C(=O)N2CC(=O)NC(=O)C2)cc1,i,i,i,5.3*,i
CN1CCN(S(=O)(=O)c2cccc(C(=O)Oc3ccc(Br)cc3F)c2)CC1,i,i,i,-11,i
N#C/C(=C(/O)CSc1nnc(Cc2cccs2)n1C1CCCCC1)c1nc2ccccc2[nH]1,i,i,i,-3,i
Cc1ccc(Nc2nc(N)nc(-c3oc4ccccc4c3C)n2)cc1,i,i,i,-18,i
COc1cccc(CN(C)C(=O)c2cc(-c3cccs3)nc3ccccc23)c1,i,i,i,-16,i
Cc1ccc(NC(=O)N2CCC(NC(=O)c3cccc(F)c3)CC2)cc1,i,i,i,-3,i
COc1cc(C)c(NC(=S)Nc2ccc(Cl)c(Cl)c2)cc1OC,6*,i,i,-18,i
O=C(NC(=S)Nc1nc2c(ccc3ccccc32)s1)c1cccs1,i,i,9*,0,i
Clc1ccc(SCc2cc(Cl)nc(-c3ccccc3)n2)cc1,i,i,i,-7,-6.7*
CCn1cc(CCCC(=O)NCc2cccnc2)c2ccccc21,i,i,i,-6,i
COc1cc2c(cc1OC)C(c1ccc([N+](=O)[O-])cc1)N(C(C)=O)CC2 (stereo not drawn),i,i,i,9.4*,i
Clc1ccccc1OCCn1cnc2ccccc21,i,i,i,-9,i
O=C(CN1c2cccc3cccc(c23)S1(=O)=O)Nc1ccc(F)c(F)c1F,·,-9.4*,·,·,·
O=C(NC12CC3CC(CC(C3)C1)C2)c1cc([N+](=O)[O-])ccc1N1CCOCC1,7*,i,i,-12,i
O=C(Nc1ncccn1)c1cc(-c2cccc(Br)c2)nc2ccccc12,i,i,i,-4,i
C/C(CC(=O)Nc1ccccc1-c1ccccc1)=N\NC(=O)COc1ccc(C)cc1Br,6*,i,i,-13,i
CN(C(=O)CC(NC(=O)c1ccccc1Cl)c1ccccc1)c1ccccc1 (stereo not drawn),i,i,i,-13,i
O=C1C2CC=CCC2C(=O)N1c1ccc(Cc2ccncc2)cc1 (stereo not drawn),i,i,i,5.0*,i
O=C(c1cc(C(=O)NCCc2ccccc2)c(=O)n(CCc2ccccc2)c1)c1cc(Cl)ccc1O,10*,i,i,-14,i
COC(=O)c1ccc(NN=Nc2ccc(C)cc2)cc1,i,i,i,5.1*,i
